Measured values from different studies.
Compare with care: the assays were run in different laboratories.
PDGFRA T674I: Platelet-derived growth factor receptor alpha (PDGFRA, Homo sapiens, UniProt P16234, T674I)
PDGFRA: Platelet-derived growth factor receptor alpha (PDGFRA, Homo sapiens, UniProt P16234)
PDGFRA V561D: Platelet-derived growth factor receptor alpha (PDGFRA, Homo sapiens, UniProt P16234, V561D)

COc1cc2ncnc(Nc3ccc(Oc4ccccc4)cc3C)c2cc1OC
inhibition (PDGFRA T674I; enzyme activity, inhibitor; 1 µM): 0%

C[C@H](c1ccc(F)cc1)N(Cc1cccc(C(=O)O)c1)C(=O)c1cnc2ccccc2c1
remaining binding (PDGFRA; cell-free assay, competition with immobilised ligand; 1 µM): 100%

CC/C(=N\NC(=O)NCc1cccc(O)c1)c1ccc(O)c(C)c1O
inhibition (PDGFRA V561D; enzyme activity, inhibitor; 0.1 µM): 0.9%

Cc1ccc(NC(=O)c2ccc(C)c(C(F)(F)F)c2)cc1C#Cc1nn(C2CCC(O)CC2)c2ncnc(N)c12 (stereo not drawn)
remaining activity (PDGFRA V561D; enzyme activity, inhibitor; 10 µM): 0%

CCc1ccccc1C(=O)Nc1n[nH]c2c(C)c(F)c(C3C(C#N)=C(C)N(C)C(C)=C3C#N)cc12
remaining binding (PDGFRA; cell-free assay, competition with immobilised ligand; 1 µM): 100%

COc1cc(Nc2cnc(C#N)c(O[C@H](C)CN(C)C)n2)ncc1-c1cnn(C)c1
remaining activity (PDGFRA; enzyme activity, inhibitor, radiometric; 1 µM): 60%

COc1cc2ncnc(Nc3ccc(Oc4ccccc4)c(C)c3C)c2cc1OC
inhibition (PDGFRA T674I; enzyme activity, inhibitor; 1 µM): 9%

CN1CCN(c2cnc3c(C4CCN(C(=O)c5ccc(OC(F)(F)F)cc5N)CC4)ncnc3c2)CC1
remaining binding (PDGFRA; cell-free assay, competition with immobilised ligand; 1 µM): 100%

Cc1ccc(NC(=O)c2ccc(CN3CCN(C)CC3)cc2)cc1Nc1nccc(-c2cccnc2)n1
activity vs control (PDGFRA; enzyme activity, inhibitor; 0.5 µM): 5.9%

Cc1cc(NC(=O)c2cccc3cc(-c4cccc5[nH]nc(N)c45)ccc23)ccc1F
activity vs control (Platelet-derived growth factor receptor alpha (PDGFRA, Homo sapiens, UniProt P16234, D842V); enzyme activity, inhibitor; 0.1 µM): 28%

Cc1ccc(C(=O)NCc2ccsc2)cc1C#Cc1cn(C(C)C)c2ncnc(N)c12
activity vs control (PDGFRA V561D; enzyme activity, inhibitor; 1 µM): 1%

Cc1ccc(Nc2nccc(N(C)c3ccc4c(C)n(C)nc4c3)n2)cc1S(N)(=O)=O
remaining signal (PDGFRA; cell-free assay, inhibitor; 0.5 µM): 13.9%

CN(C)C(=O)Cn1cc(-c2nc([C@@](C)(c3ccc(-c4cnc(N)nc4)cc3)C3CC3)no2)cn1
remaining binding (PDGFRA; cell-free assay, competition with immobilised ligand; 1 µM): 100%

O=C(Nc1cnn(-c2csc(C(=O)NC3COC3)c2)c1)Nc1ccccc1Cl
remaining activity (PDGFRA; enzyme activity, inhibitor; 5 µM): 95.2%

Nc1ncnc2occ(-c3ccc(NC(=O)Nc4cc(C(F)(F)F)ccc4F)cc3)c12
remaining activity (PDGFRA; enzyme activity, inhibitor; 20 µM): 0.05%

O=C(Nc1ccc(Oc2ccc(F)cc2)cc1)N1CCc2ncccc2[C@H]1c1ccc(F)cc1
remaining binding (PDGFRA; cell-free assay, competition with immobilised ligand; 1 µM): 95%

CC(C)(C)c1nc(-c2cccc(NS(=O)(=O)c3c(F)cccc3F)c2F)c(-c2ccnc(N)n2)s1
remaining activity (PDGFRA; enzyme activity, inhibitor, radiometric; 1 µM): 103%

FC(F)(F)Oc1cccc(-c2cnc3ccc(-c4ccncc4)nn23)c1
activity vs control (PDGFRA; enzyme activity, inhibitor, radiometric; 1 µM): 70%

CCCOc1ccc(OC)c(F)c1C(=O)c1ccc(C(=O)N[C@@H]2CNC[C@H]2NC(=O)c2ccc3[nH]ncc3c2)cc1
remaining activity (PDGFRA V561D; enzyme activity, inhibitor; 10 µM): 6%

O=C(N1CCS(=O)(=O)CC1)N1C[C@H](c2ccc(OC(F)(F)F)cc2)C[C@H](c2nc(C3CC3)no2)C1
remaining binding (PDGFRA; cell-free assay, competition with immobilised ligand; 1 µM): 100%

O=C1Nc2ccc(Cl)cc2C1=Cc1cc(Cl)c(O)c(Cl)c1
remaining signal (PDGFRA; cell-free assay; 0.5 µM): 70.3%

Cc1cnc(NC2CCOCC2)nc1-n1cnc(C(=O)NC(CN)c2cc(F)cc(Cl)c2)c1 (stereo not drawn)
remaining activity (PDGFRA; enzyme activity, inhibitor, radiometric; 1 µM): 94%

CCN(CC)CCNC(=O)c1c(C)[nH]c(/C=C2\C(=O)Nc3ccc(F)cc32)c1C
remaining signal (PDGFRA; cell-free assay; 0.5 µM): 10.9%

COc1cc(-c2cc(-c3ccc(N4CCNCC4)cc3)cnc2N)cc(OC)c1OC
inhibition (PDGFRA T674I; enzyme activity, inhibitor; 1 µM): 4%

CNC(=O)c1cc(Oc2ccc(NC(=O)Nc3ccc(Cl)c(C(F)(F)F)c3)cc2)ccn1
inhibition (PDGFRA V561D; enzyme activity, inhibitor; 10 µM): 100%

CNC(=O)c1cc2c(Oc3ccc(NC(=O)C4(C(=O)Nc5ccc(F)cc5)CC4)cc3)ccnc2cc1OC
inhibition (PDGFRA V561D; enzyme activity, inhibitor, radiometric; 1 µM): 101%

CCC(=N\O)/C(C)=C/c1ccc(F)cc1
remaining binding (PDGFRA; cell-free assay, competition with immobilised ligand; 1 µM): 78%

Cc1sc(C(=O)NC2COC2)cc1-n1cc(NC(=O)Nc2c(F)cccc2Cl)cn1
remaining activity (PDGFRA; enzyme activity, inhibitor; 10 µM): 114%

COc1ccc2cc(OCC3(C(=O)O)CN(C(=O)c4ccc(F)cc4)C3)ccc2c1
remaining binding (PDGFRA; cell-free assay, competition with immobilised ligand; 1 µM): 100%

CCN(CC)c1ccc(C2=NNC(=O)CC2C)cc1[N+](=O)[O-] (stereo not drawn)
remaining activity (PDGFRA; enzyme activity, inhibitor; 10 µM): 91%
